From PubChem BioAssay come the findings set out here.

Calls of active or inactive are those of the source.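 Rule for the calls, unless noted: active = a full or partial loss of lipid-probe fluorescence in the fish gall bladder, intestine or both, judged by eye; inactive = no fluorescence loss, or compound toxic to the fish.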

The inhibition is the drop in the measured response relative to a control, in per cent.

Test [1] is described as follows: inhibitors of TNFa-induced NFkB p65 translocation, primary screen, imaging, HUVEC, MLSMR starter and 10KST1 sets (AID 438;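 active = inhibition above 20% together with a positive visual image hit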;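 note: compound added about 3h40 before a 20 min TNFalpha stimulation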;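 for inhibition: signal is the nuclear over cytoplasmic p65 intensity ratio per well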). The settings on record: HUVEC TNFa-induced p65 nuclear translocation; cell count: measured here: nuclei count (cytotoxicity indicator), at 2.08 µM; inhibition: at 2 µM, stronger effect = higher value, 0% TNFa-plus-vehicle, 100% no-TNFa wells.
A short description of test [2]: endothelial E-selectin expression blockers – imaging, HUVEC, immunofluorescence, MLSMR starter and 10KST1 sets, primary screen (AID 487;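 active = visually confirmed hit in the image check and inhibition above 20%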;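 for inhibition: signal is fraction of cell area covered by stained E-selectin grains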;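 for nuclei count: 100% = median nuclei count of all wells on the same plate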). The settings on record: HUVEC TNFalpha-induced E-selectin immunofluorescence imaging, at 2 µM; inhibition: stronger effect = higher value; nuclei count: measured here: cell number, toxicity.
A short description of test [3]: Primary imaging screen for DUSP6 inhibitors that restore phospho-Erk in transfected HeLa cells, chemical complementation (AID 609;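 active = compounds giving at least 50% inhibition in the cell-based MKP-3 phosphatase rescue imaging test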;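 for inhibition: phospho-Erk level distribution per well compared with pooled transfected vehicle control wells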). Conditions: HeLa MKP-3 transfected, phospho-Erk imaging KS statistic, at 10 µM, cells stimulated with TPA for 15 min.
Test [4] concerns the target Dual specificity protein phosphatase 6 (Homo sapiens) (UniProt Q16828). The test is described as above. The settings on record: HeLa MKP-3 transfected, phospho-Erk imaging KS statistic; at 10 µM; stronger effect = higher value; cells stimulated with TPA for 15 min.
Test [5] has as its target Voltage-gated potassium channel subunit beta-2 (Rattus norvegicus) (UniProt P62483). Put plainly: inhibitors of rat Kvbeta2 reductase activity – biochemical, NADPH fluorescence, primary screen (AID 622;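 active = fluorescence slope higher than the sample average by over 3 SD, cut at about -0.22 in these data, passing the limit was not always enough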;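 note: slope of raw intensity against log time taken from 70 to 1610 s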). The settings on record: recombinant KvBeta, 4-cyanobenzaldehyde reduction, at 10 µM, stronger effect = higher value.
The target is the same in test [6]. In words: enhancers of rat Kvbeta2 NADPH turnover – biochemical, NADPH fluorescence, primary screen (AID 623;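 active = NADPH fluorescence slope more negative than the mean of all samples by about 3 SD, 99.7% confidence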;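 note: fluorescence intensity change per second fitted from 20 to 320 s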). Conditions: Recombinant KvBeta, NADPH fluorescence decrease slope, 10 min; at 10 µM; stronger effect = lower value.
Test [7] deals with Alpha-2C adrenergic receptor (Homo sapiens) (UniProt P18825). Put plainly: compounds altering alpha2C-coupled GIRK flux – cell-based, HEK293 alpha2C/GIRK1/2, thallium flux, primary screen (AID 624;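 active = fluorescence slope after compound addition differing from the mean of all screened samples at 99.7% confidence, in either direction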;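 note: slope of fluorescence ratio to pre-addition baseline per second over 15 to 24 s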). The settings on record: thallium flux BTC fluorescence, at 10 µM, actives lie on both sides.
Alpha-2C adrenergic receptor (Homo sapiens), sequence (P18825 whole entry, looked up): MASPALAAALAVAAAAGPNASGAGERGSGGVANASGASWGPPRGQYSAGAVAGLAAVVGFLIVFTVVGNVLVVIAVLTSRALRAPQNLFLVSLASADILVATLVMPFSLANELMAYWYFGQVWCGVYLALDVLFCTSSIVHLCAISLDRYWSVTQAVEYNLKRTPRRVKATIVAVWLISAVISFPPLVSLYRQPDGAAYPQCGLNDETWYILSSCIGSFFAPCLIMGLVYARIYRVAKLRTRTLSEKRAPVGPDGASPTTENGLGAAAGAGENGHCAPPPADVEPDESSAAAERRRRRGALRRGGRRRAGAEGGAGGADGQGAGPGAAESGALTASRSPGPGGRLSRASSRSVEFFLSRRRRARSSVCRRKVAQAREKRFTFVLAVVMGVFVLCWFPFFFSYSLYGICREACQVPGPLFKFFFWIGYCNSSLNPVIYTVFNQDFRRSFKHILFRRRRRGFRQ
Test [8] in a line: inhibitors of larval lipid processing in zebrafish, primary screen, whole organism, PED6 fluorescence, gall bladder and intestine (AID 686).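 Note: larvae 5 to 7 days old with five fish per well; signal comes from phospholipase A2 cleavage of quenched PED6 carried via bile; overnight exposure to compound and PED6 before scoring.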 Conditions: Zebrafish larvae PED6 lipid processing, fluorescence scoring; screened at 20 µM (by protocol). The method, boiled down:
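Test system – live zebrafish larvae aged 5-7 days, whole organism · Buffer or medium – E3 fish medium · Reagent – quenched phospholipase substrate PED6, 100 nM final, ingested by larvae · Doses – 20 µM single dose · Incubation – overnight compound and PED6 incubation · Technique – visual fluorescence microscopy scoring of gall bladder, gut · Read-out basis – visual per-well fluorescence inhibition score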

Test [9] in a line: loss of swimming-algae plug formation – whole organism, Chlamydomonas reinhardtii, WT vs cilia-less mutant, absorbance, 96-well, primary screen (AID 463189;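 active = inhibition at or above 50% relative to wild type and mutant plate controls; inactive = inhibition below 50%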;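 note: 0% = wild type cc124 cells in DMSO and 100% = ciliumless bld1 mutant cells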). The settings on record: Chlamydomonas reinhardtii gravitaxis, OD600 absorbance, 2 days; at 10 µM; stronger effect = higher value.
[10] abbreviates: measured here: cell density z-score.
Where [11] appears, read: measured here: nuclear c-Myc green intensity z-score.
Where [12] appears, read: measured here: nuclear pErk red intensity z-score, stronger effect = higher value.

Voltage-gated potassium channel subunit beta-2 (Rattus norvegicus), sequence (P62483 whole entry, looked up): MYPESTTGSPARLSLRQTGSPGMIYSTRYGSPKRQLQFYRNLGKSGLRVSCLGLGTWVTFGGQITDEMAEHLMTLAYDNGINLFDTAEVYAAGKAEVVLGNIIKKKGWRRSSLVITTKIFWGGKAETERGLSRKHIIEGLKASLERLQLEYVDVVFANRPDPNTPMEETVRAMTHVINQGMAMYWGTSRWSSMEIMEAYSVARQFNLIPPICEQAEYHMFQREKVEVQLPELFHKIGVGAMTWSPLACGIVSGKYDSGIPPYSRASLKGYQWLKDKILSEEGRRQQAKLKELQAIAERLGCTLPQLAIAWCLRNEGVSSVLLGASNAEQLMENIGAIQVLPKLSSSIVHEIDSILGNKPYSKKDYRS
Dual specificity protein phosphatase 6 (Homo sapiens), sequence (Q16828 whole entry, looked up): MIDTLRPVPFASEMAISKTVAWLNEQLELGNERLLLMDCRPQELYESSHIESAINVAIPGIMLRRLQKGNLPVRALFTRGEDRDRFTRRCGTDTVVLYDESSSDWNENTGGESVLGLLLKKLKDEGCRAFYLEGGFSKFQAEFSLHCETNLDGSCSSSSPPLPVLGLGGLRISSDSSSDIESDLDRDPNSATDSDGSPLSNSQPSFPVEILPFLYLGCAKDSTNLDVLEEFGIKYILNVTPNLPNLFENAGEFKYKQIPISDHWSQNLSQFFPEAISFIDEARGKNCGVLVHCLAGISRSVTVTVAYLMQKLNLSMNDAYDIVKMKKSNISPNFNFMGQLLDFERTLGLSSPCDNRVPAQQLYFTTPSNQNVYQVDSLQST

With `COc1ccc(/C=C/C2=NC(=C\N(C)C)/C(=O)O2)cc1`, the cell count in [1] turned out to be 558. Also, the inhibition in [1] is 0.1% (inactive); in test [2], -26.3% (inactive); in test [4], 5.26% (inactive); in test [9], -3.9% (inactive). Moreover, the nuclei count in [2] was 155%. Moreover, the z-score in test [3] (setting [10]) is -0.557; in test [3] (setting [11]), 0.899; in test [3] (setting [12]), -1.61. Besides, the fluorescence slope in test [5] was -0.303 (inactive). In test [6], the NADPH fluorescence slope is 4.9e-06 (inactive). For the same compound, the slope in test [7] was 0.00517 (inactive). The outcome in test [8] was inactive.

Regarding `O=c1[nH]cnc2cc(-c3ccccc3)sc12`, the cell count in test [1] is 526. The inhibition in test [1] was -9.9% (inactive); in test [2], -20.4% (inactive); in test [4], 21% (inactive); in [9], -1.84% (inactive). The compound further displayed a nuclei count in [2] of 168%. In addition, the values for the z-score in test [3] (setting [10]), in test [3] (setting [11]) and in test [3] (setting [12]) were 0.45, -1.43 and 0.87, respectively. In test [5], the fluorescence slope was -0.351 (inactive). Also, in test [6], the NADPH fluorescence slope was -9.5e-06 (inactive). The slope in [7] was 0.00529 (inactive). Further, the compound was called inactive in test [8].

In the case of `CCOC(=O)c1cc(C)n(Cc2cccc(OC)c2OC)c1C`, the cell count in test [1] came to 502. The inhibition in test [1] was -9.3% (inactive); in [2], -39.9% (inactive); in [4] it was 17% (inactive); in test [9] it was 26.9% (inactive). This compound showed a nuclei count in test [2] of 122%. Besides, the z-score in test [3] (setting [10]) came to 1.01; in test [3] (setting [11]), 0.196; in test [3] (setting [12]), 0.00488. In addition, the fluorescence slope in [5] is -0.496 (inactive). Also, the NADPH fluorescence slope in [6] is -9.4e-05 (inactive). Besides, the slope in [7] is 0.00511 (inactive). Also, the compound was called inactive in test [8].

Consider `COc1ccc(C(=O)N2CCC(N3CCN(c4ccccc4)CC3)CC2)cc1OC`, for which, in [1], the cell count was determined as 420. In addition, the inhibition in test [1] is -28.9% (inactive); in test [2], -222% (inactive); in test [4] it was 17.7% (inactive); in test [9], 29.9% (inactive). This compound showed a nuclei count in [2] of 170%. For the same compound, the z-score in [3] (setting [10]) was 1.05; in test [3] (setting [11]), -0.675; in [3] (setting [12]) it was -0.812. Further, the fluorescence slope in [5] was -0.348 (inactive). Also, the NADPH fluorescence slope in test [6] was 9.9e-06 (inactive). In addition, the slope in test [7] is 0.00411 (inactive). Further, in [8], the outcome was inactive.

`COc1cccc(COc2nc3c(c(=O)n(C)c(=O)n3C)n2C)c1`: in [1], the cell count was determined as 456. Further, the inhibition in test [1] is -4.5% (inactive); in test [2], -99.3% (inactive); in [4], -7.28% (inactive); in test [9] it was 5.71% (inactive). In [2], this compound gave a nuclei count of 164%. In addition, the z-score in [3] (setting [10]) is -0.352; in test [3] (setting [11]), 0.147; in test [3] (setting [12]), -0.806. Moreover, the fluorescence slope in test [5] is -0.325 (inactive). In [6], the NADPH fluorescence slope was -1.3e-06 (inactive). Moreover, the slope in test [7] was 0.00578 (inactive). Moreover, the call in [8] was inactive.

Regarding `N#CCCSc1nc(N2CCOCC2)c2c(c1C#N)CCCC2`, the cell count in [1] came to 572. For the same compound, the inhibition in [1] is -15.5% (inactive); in test [2], -43.5% (inactive); in [4] it was 5.65% (inactive); in test [9], -11.5% (inactive). The nuclei count in test [2] came to 168%. Besides, the z-score was -1.47 in test [3] (setting [10]), -0.393 in test [3] (setting [11]) and -0.37 in test [3] (setting [12]). The fluorescence slope in [5] was -0.357 (inactive). In addition, in test [6], the NADPH fluorescence slope was 1.4e-05 (inactive). Moreover, the slope in [7] is 0.00506 (inactive). Further, the outcome in test [8] was inactive.

For `CCOc1cccc(-c2nn3c(-c4ccccn4)nnc3s2)c1`, the cell count in test [1] turned out to be 649. The inhibition in [1] is -3.2% (inactive); in test [2] it was -78% (inactive); in test [4] it was -9.66% (inactive); in test [9], 23.8% (inactive). For the same compound, the nuclei count in test [2] is 150%. The z-score is 0.204 in test [3] (setting [10]), -0.822 in test [3] (setting [11]) and 0.934 in [3] (setting [12]). For the same compound, in test [5], the fluorescence slope is -0.427 (inactive). The NADPH fluorescence slope in [6] is -4.9e-05 (inactive). In addition, in test [7], the slope is 0.00726 (inactive). Moreover, the call in [8] was inactive.

For the compound `Cc1nc(NS(=O)(=O)c2ccccc2)sc1NC(=O)OCCN(C)C`, in [1], the cell count is 362. Moreover, the inhibition in [1] was -18.9% (inactive); in test [2] it was -107% (inactive); in test [4] it was 24.3% (inactive); in [9] it was 34.8% (inactive). This compound also came in with a nuclei count in test [2] of 130%. Further, the z-score in test [3] (setting [10]) is 1.66; in test [3] (setting [11]) it was -0.339; in test [3] (setting [12]), -0.337. For the same compound, the fluorescence slope in test [5] was -0.331 (inactive). Besides, in test [6], the NADPH fluorescence slope was 2.1e-06 (inactive). Further, the slope in [7] was 0.00439 (inactive). For the same compound, in test [8], the outcome was inactive.

In the case of `Cc1ccc(C)n1Cc1ccc(C(=O)O)cc1`, the cell count in [1] turned out to be 645. In addition, the inhibition in test [1] is 1.9% (inactive); in [2] it was -32.8% (inactive); in test [4] it was -6.86% (inactive); in test [9], -3.17% (inactive). In addition, the nuclei count in test [2] was determined as 154%. The z-score is 1.01 in [3] (setting [10]), 0.014 in test [3] (setting [11]) and -0.0334 in test [3] (setting [12]). Also, the fluorescence slope in test [5] is -0.401 (inactive). Moreover, the NADPH fluorescence slope in test [6] is -4.4e-05 (inactive). The slope in [7] is 0.00514 (inactive). Further, the compound was classed as inactive in test [8].

On to `CCOC(=O)CCc1c(C)c(C#N)c2nc3ccccc3n2c1-n1ccnc1`, for which, in [1], the cell count was found to be 559. In addition, the inhibition in [1] is -4.6% (inactive); in [2], -37.8% (inactive); in test [4] it was 25.8% (inactive); in test [9], -3.19% (inactive). In addition, the nuclei count in test [2] turned out to be 140%. The z-score was 1.11 in test [3] (setting [10]), -0.305 in [3] (setting [11]) and 0.783 in [3] (setting [12]). The fluorescence slope in test [5] was -0.172 (inactive). For the same compound, the NADPH fluorescence slope in test [6] was -3.3e-07 (inactive). Also, the slope in test [7] was 0.0062 (inactive). Further, in test [8], the compound was called inactive.

For `Cc1nc(SCC(=O)c2ccccc2)c(C#N)c(-c2ccco2)c1C(=O)NCc1ccco1`, the cell count in [1] came to 391. Besides, the inhibition in [1] is 0.8% (inactive); in [2], 17.3% (inactive); in test [4], 11.4% (inactive); in [9], 10.9% (inactive). The compound also gave a nuclei count in test [2] of 138%. Further, the z-score in test [3] (setting [10]) was 0.205; in [3] (setting [11]), -0.115; in [3] (setting [12]), 1.15. Besides, the fluorescence slope in [5] is -0.39 (inactive). The NADPH fluorescence slope in test [6] is -0.000131 (inactive). In test [7], the slope is 0.0062 (inactive). In addition, the outcome in test [8] was inactive.

`O=C(c1cccc(Cl)c1)N1CCN(C(=O)c2ccccc2F)CC1`: the cell count in test [1] turned out to be 359. Moreover, the inhibition in test [1] is -17.3% (inactive); in test [2], -357% (inactive); in test [4], 1.75% (inactive); in test [9] it was -3.06% (inactive). In addition, the nuclei count in test [2] turned out to be 113%. Also, the figures for the z-score in test [3] (setting [10]), in test [3] (setting [11]) and in test [3] (setting [12]) were -0.228, -0.0273 and -2.04, respectively. Moreover, the fluorescence slope in test [5] was -0.466 (inactive). Besides, the NADPH fluorescence slope in [6] was -1.8e-06 (inactive). Further, in [7], the slope is 0.00888 (inactive). Besides, the outcome in test [8] was inactive.

As for `CC1(C)Nc2ccc(O)cc2-c2c1ssc2=S`, the cell count in [1] was found to be 403. The inhibition in test [1] is -28.2% (inactive); in test [2], -198% (inactive); in test [4] it was -0.624% (inactive); in [9] it was -1.08% (inactive). The nuclei count in test [2] stood at 193%. Besides, the figures for the z-score in test [3] (setting [10]), in test [3] (setting [11]) and in test [3] (setting [12]) were -0.436, -0.817 and -1.32, respectively. Also, the fluorescence slope in test [5] is -0.316 (inactive). In addition, the NADPH fluorescence slope in test [6] is 3.7e-06 (inactive). Also, the slope in test [7] is 0.00209 (inactive). The compound was called inactive in [8].
